Assay outcomes as filed in PubChem BioAssay.
A selection: hits, their analogues and other compounds. The true share with any hit is near 2.1%.
CHRM5 antagonist: antagonists of human muscarinic M5 receptor (CHRM5); P08912; CHO-hM5 cells, Fluo-8 calcium fluorescence, ACh EC80; inhibition, % at 3 µM; hit rate 0.59% among 360,000; AID 624040;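 active = inhibition above a per-plate cutoff, the mean of that plate's test compounds plus 3 SD, cut at about 27% in these data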;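 note: 0% = acetylcholine EC80 with DMSO and 100% = DMSO without agonist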
M1 antag: antagonists of human M1 muscarinic receptor | hit rate 1.3% among 360,000 | CHO-K1 hM1, Fluo-8 calcium fluorescence, ACh EC80 antagonist | inhibition, % at 3 µM;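 active = percent inhibition above its own plate's cutoff, namely the mean of that plate's compound wells plus 3 SD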;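 note: peak over basal fluorescence ratio during 140 s after agonist addition; 0% = ACh EC80 plus DMSO and 100% = DMSO alone without agonist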
Target sequence (P11229 whole entry, looked up): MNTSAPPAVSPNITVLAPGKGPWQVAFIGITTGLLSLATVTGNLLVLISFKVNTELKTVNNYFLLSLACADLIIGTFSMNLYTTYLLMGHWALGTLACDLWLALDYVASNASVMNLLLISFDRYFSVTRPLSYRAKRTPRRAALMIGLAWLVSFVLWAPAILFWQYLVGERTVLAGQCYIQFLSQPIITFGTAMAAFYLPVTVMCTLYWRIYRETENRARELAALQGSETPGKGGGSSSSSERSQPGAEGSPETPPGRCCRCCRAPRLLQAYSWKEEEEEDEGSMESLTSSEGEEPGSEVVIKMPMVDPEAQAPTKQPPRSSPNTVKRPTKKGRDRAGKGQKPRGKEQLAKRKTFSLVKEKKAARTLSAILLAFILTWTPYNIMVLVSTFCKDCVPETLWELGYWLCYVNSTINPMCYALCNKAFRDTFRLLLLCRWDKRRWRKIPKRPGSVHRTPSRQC
CHRM1 agonist: human M1 muscarinic receptor agonism; P11229; CHO-K1 hM1, Fluo-8 calcium fluorescence, agonist mode; 0% DMSO, 100% acetylcholine EC100; activation, % at 3 µM; hit rate 0.33% among 360,000;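 active = activation above the run's mean compound activation plus 3 SD, cut at about 16% in these data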;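 note: peak over basal fluorescence ratio within a 140 s kinetic read after compound addition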
M5 ag: CHRM5 agonism in calcium assay; P08912; CHO-K1 hM5 cells, Fluo-8 calcium fluorescence; 0% DMSO wells, 100% maximal acetylcholine response; activation, % at 3 µM; hit rate 0.19% among 360,000; AID 624037;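 active = activation above the run's mean over test compounds plus 3 SD, cut at about 23% in these data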;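 note: signal is peak over basal fluorescence ratio across the kinetic read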
M1 PAM: human CHRM1 positive allosteric modulation; CHO-K1 hM1, Fluo-8 calcium fluorescence, ACh EC20; 0% = ACh EC20, 100% = maximal ACh; hit rate 0.088% among 360,000; P11229; activation, % at 3 µM; in the data active = activation above about 19%, passing the limit was not always enough
M5 PAM: CHRM5 positive allosteric modulation; P08912; CHO-K1 hM5, Fluo-8 calcium, ACh EC20 PAM; 0% = ACh EC20, 100% = ACh EC100; activation, % at 3 µM; hit rate 0.3% among 360,000;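 active = activation above the run cutoff, the mean activation of all test compounds plus 3 SD, cut at about 18% in these data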
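System – CHO-K1 hM5 cells · Compound – 3 µM, single dose · Incubation – compound preincubation 140 s before EC20 acetylcholine addition · Technique – Fluo-8 calcium fluorescence · Measure – Max/basal fluorescence ratio as % of EC20–EC100 ACh window · Benchmarks – low control EC20 acetylcholine (0%), high control EC100 acetylcholine (100%) · Replication – singlicate, one well per test compound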
* marks the source's active call; other numbers are inactive results.

`CN1C(=S)N(c2cccnc2)C(=O)/C1=C\c1ccc(C(C)(C)C)cc1` gave CHRM5 antagonist 18.1, M1 antag 8.2, CHRM1 agonist -1.3, M5 ag -4.3, M1 PAM 2.5 and M5 PAM -6.9.
Screening Cc1c(CCOC(=O)C23CC4CC(CC(C4)C2)C3)sc[n+]1Cc1ccccc1 returned CHRM5 antagonist 18.2, M1 antag 64.3*, CHRM1 agonist -12.5, M5 ag -7.0, M1 PAM -25.7 and M5 PAM -18.1.
`O=C1NC(=S)N/C1=C\c1ccccc1OCc1ccc(C(=O)O)cc1` gave CHRM5 antagonist 5.8, M1 antag -20.3, CHRM1 agonist 34.0*, M5 ag -3.8, M1 PAM 11.1 and M5 PAM 6.9.
For COc1ccc(CN2C(=O)c3ccccc3C2=O)cc1C(=O)OC(C)C(=O)NC(N)=O (configuration not stated) the results were CHRM5 antagonist 5.3, M1 antag 4.3, CHRM1 agonist -0.5, M5 ag 1.6, M1 PAM 5.8 and M5 PAM -0.9.
CCOC(=O)N1CCN(c2nc(-c3ccco3)cc(C(F)(F)F)n2)CC1 was read as CHRM5 antagonist -0.7, M1 antag -1.1, CHRM1 agonist -2.7, M5 ag 0.1, M1 PAM 4.4 and M5 PAM -0.5.
Screening Cc1ccccc1OCC(=O)NCC(=O)N/N=C/c1ccc(Br)o1 returned CHRM5 antagonist -14.9, M1 antag -2.9, CHRM1 agonist -4.6, M5 ag -1.0, M1 PAM -1.2 and M5 PAM 19.7*.
O=C(O)COc1ccccc1C1C2C(=O)N(c3ccccc3)C(=O)C2ON1c1ccccc1 (configuration not stated) was read as CHRM5 antagonist -4.7, M1 antag -1.9, CHRM1 agonist -0.9, M5 ag 0.1, M1 PAM -1.1 and M5 PAM -9.1.
For CC(=NCCCN(C)C)C1=C(O)c2ccccc2C1=O the results were CHRM5 antagonist -0.7, M1 antag 2.0, CHRM1 agonist -5.7, M5 ag -0.5, M1 PAM 1.5 and M5 PAM 1.9.
`COc1ccc(-c2cc3nc(C)cc(N4CCN(C(=O)c5cccnc5)CC4)n3n2)cc1` gave CHRM5 antagonist 2.4, M1 antag -5.0, CHRM1 agonist -2.3, M5 ag 1.9, M1 PAM 1.4 and M5 PAM -2.3.
COc1ccc(C(CNc2ncnc3sccc23)N(C)C)cc1OC (configuration not stated) was read as CHRM5 antagonist 3.7, M1 antag -10.8, CHRM1 agonist -8.1, M5 ag -0.3, M1 PAM 7.0 and M5 PAM 0.8.
`Cc1nn(C(C)C(=O)NCCCN2CCCCC2C)c(=O)c2c1sc1ccccc12` (configuration not stated) gave CHRM5 antagonist 10.7, M1 antag -9.1, CHRM1 agonist -13.8, M5 ag -7.8, M1 PAM -2.2 and M5 PAM -4.9.
CC(C)CCNC(=O)CN(CC1CCCO1)C(=O)CCC(=O)Nc1nccs1 (configuration not stated) was read as CHRM5 antagonist -13.4, M1 antag -44.2, CHRM1 agonist 0.8, M5 ag -2.5, M1 PAM 20.0* and M5 PAM -0.8.
For O=C1C(=C2CCc3ccccc32)Cc2ccccc21 the results were CHRM5 antagonist -0.8, M1 antag -17.3, CHRM1 agonist -5.5, M5 ag -2.3, M1 PAM 5.7 and M5 PAM -1.8.
Screening O=C(NCc1ccccn1)C(=O)N/N=C/c1ccccc1O returned CHRM5 antagonist -2.9, M1 antag -11.8, CHRM1 agonist -5.7, M5 ag -4.0, M1 PAM 7.5 and M5 PAM 3.8.
`O=S(=O)(Nc1cc(Sc2ncn[nH]2)c(O)c2ccccc12)c1ccccc1` gave CHRM5 antagonist 28.4*, M1 antag 16.7, CHRM1 agonist -2.8, M5 ag 1.1, M1 PAM -3.6 and M5 PAM -3.7.
`Cc1ccc(OCCCN2CCC(C(O)(c3ccccc3)c3ccccc3)CC2)cc1` gave CHRM5 antagonist 77.5*, M5 ag 1.7 and M5 PAM -24.3.
`CN(C)CCCN1C(=O)CSC1c1ccccc1` (configuration not stated) gave CHRM5 antagonist -2.5, M1 antag 3.5, CHRM1 agonist -12.2, M5 ag -4.1, M1 PAM 0.1 and M5 PAM -10.6.
For OC1(c2ccc(OC(F)F)cc2)CSC(=Nc2cccnc2)N1C1CC1 (configuration not stated) the results were CHRM5 antagonist 5.4, M1 antag 21.4*, CHRM1 agonist 1.2, M5 ag -0.6, M1 PAM -16.2 and M5 PAM -20.6.
`C(#CCN1CCCC1)CC(c1ccccc1)c1ccccc1` gave CHRM5 antagonist 74.5*, M1 antag 99.8*, CHRM1 agonist -13.4, M5 ag -6.9, M1 PAM -32.5 and M5 PAM -20.8.
`CN1CCN(C2=CC3=CC(=C(C#N)C#N)CCC3CC2)CC1` (configuration not stated) gave CHRM5 antagonist 72.4*, M1 antag 103.0*, CHRM1 agonist 896.4*, M5 ag 491.5*, M1 PAM -27.7 and M5 PAM -37.1.
Screening COC(=O)c1ccc(SC)cn1 returned CHRM5 antagonist -6.4, M1 antag -0.7, CHRM1 agonist -5.5, M5 ag 0.6, M1 PAM 4.8 and M5 PAM -2.9.
`CCOC(=O)C(CC)n1cnc2c(nnn2-c2cccc(OC)c2)c1=O` (configuration not stated) gave CHRM5 antagonist -0.5, M1 antag -7.3, CHRM1 agonist -6.3, M5 ag -3.2, M1 PAM 8.3 and M5 PAM 2.8.
Screening O=S(=O)(/N=S1/CC=CCN1S(=O)(=O)c1ccccc1)c1ccccc1 (configuration not stated) returned CHRM5 antagonist 6.3, M1 antag -11.1, CHRM1 agonist 20.7*, M5 ag 25.6*, M1 PAM 11.5 and M5 PAM 2.7.
For CC1CCC(CN2CCN=C2Nc2ccccc2)CC1 (configuration not stated) the results were CHRM5 antagonist -2.4, M1 antag 34.1*, CHRM1 agonist -10.6, M5 ag -9.0, M1 PAM -17.4 and M5 PAM 5.4.
